Measured values from ChEMBL document CHEMBL1129041, “Design of orally active dual inhibitors of neutral endopeptidase and angiotensin-converting enzyme with long duration of action” (J Med Chem, 1996).

Assays:
[1] = molecular target: T1, Neprilysin (Mus musculus) (UniProt Q61391); test: (§1) In vivo percent inhibition activity against kidney Neutral endopeptidase 2 hr after oral administration of a dose of 2.6 x 10e-5 mol/kg; type: functional, organism-based
T1 sequence (whole entry): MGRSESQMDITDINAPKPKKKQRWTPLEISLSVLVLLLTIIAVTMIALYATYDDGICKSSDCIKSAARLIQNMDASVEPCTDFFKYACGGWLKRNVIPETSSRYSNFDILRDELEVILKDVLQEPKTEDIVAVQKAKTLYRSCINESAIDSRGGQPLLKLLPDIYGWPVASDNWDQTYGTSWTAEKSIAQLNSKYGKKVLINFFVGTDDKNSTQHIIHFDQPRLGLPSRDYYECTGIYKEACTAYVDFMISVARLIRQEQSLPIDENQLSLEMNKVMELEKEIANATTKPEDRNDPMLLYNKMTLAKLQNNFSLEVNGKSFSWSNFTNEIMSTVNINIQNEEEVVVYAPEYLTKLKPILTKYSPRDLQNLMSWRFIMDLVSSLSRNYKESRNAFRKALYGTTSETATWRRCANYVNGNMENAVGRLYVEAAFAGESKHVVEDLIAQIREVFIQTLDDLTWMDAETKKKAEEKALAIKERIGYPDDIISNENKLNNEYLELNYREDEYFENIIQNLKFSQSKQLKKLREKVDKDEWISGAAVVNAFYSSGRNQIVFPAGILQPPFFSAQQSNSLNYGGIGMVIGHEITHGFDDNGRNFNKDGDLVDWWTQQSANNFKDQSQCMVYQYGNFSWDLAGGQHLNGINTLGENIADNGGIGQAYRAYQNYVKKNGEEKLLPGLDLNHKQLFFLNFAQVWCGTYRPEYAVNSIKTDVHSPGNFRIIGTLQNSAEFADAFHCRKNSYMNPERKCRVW
Outline: (§2)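 Mice given a single oral dose in 10% ethanol/10% cremophor/80% water; kidneys taken 2 h later and homogenized at 4 °C in 50 mM Tris-HCl pH 7.4. Membrane fraction (100000g) preincubated 5 min at 25 °C with bestatin and captopril, then incubated 10 min with [3H]-D-Ala2-Leu-enkephalin (2 × 10^-8 M). [3H]Tyr-D-Ala-Gly counted; blanks contained 10^-5 M retrothiorphan.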

[2] = molecular target: T2, Angiotensin-converting enzyme (Mus musculus) (UniProt P09470); test: (§3) In vivo percent inhibition activity against lung Angiotensin I converting enzyme 2 hr after oral administration of a dose of 2.6 x 10e-5 mol/kg; type: functional, organism-based
T2 sequence (whole entry): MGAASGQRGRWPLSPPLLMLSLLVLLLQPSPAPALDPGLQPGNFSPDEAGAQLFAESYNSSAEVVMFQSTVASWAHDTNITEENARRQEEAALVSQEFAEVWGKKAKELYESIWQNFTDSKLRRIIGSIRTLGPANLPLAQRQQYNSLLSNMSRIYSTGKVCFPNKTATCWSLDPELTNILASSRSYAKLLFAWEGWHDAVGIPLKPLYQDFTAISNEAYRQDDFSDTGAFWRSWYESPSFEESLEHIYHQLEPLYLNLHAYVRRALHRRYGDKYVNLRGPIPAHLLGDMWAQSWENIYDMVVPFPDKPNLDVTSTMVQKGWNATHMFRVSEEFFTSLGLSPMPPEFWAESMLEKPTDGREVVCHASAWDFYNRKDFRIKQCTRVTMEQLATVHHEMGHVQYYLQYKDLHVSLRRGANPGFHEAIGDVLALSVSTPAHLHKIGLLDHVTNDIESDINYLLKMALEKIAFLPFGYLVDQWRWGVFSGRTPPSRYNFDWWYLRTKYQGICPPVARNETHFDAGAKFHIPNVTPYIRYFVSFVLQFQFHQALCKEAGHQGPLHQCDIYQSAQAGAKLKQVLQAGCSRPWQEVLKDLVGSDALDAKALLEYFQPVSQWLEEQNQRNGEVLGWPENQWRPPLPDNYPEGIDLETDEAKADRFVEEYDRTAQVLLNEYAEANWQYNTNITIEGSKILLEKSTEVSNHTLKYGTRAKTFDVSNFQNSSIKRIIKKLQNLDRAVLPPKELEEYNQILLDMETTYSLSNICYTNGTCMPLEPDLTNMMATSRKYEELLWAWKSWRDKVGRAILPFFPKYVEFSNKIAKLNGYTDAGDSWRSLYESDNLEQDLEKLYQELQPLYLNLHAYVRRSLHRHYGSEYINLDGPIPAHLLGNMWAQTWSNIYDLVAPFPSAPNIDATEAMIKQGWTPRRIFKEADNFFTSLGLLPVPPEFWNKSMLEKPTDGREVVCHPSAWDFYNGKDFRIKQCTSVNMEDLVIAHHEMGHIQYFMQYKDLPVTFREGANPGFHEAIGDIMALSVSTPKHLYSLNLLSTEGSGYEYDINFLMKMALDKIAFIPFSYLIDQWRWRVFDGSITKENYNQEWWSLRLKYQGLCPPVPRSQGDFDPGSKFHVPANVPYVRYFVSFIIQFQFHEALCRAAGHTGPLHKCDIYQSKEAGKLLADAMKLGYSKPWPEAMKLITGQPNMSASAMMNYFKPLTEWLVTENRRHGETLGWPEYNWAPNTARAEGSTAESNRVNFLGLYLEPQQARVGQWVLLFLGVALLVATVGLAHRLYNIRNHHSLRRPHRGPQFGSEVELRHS
Outline: (§4)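 Mice dosed orally in 10% ethanol/10% cremophor/80% water. At 2 h, [3H]trandaloprilate (0.5 µCi) given iv; 15 min later lungs homogenized at 4 °C in 50 mM Tris-HCl pH 8.0 with 1 mM NaCl, centrifuged, and radioactivity counted. Total binding from untreated mice; nonspecific binding from probe coinjected with 1000 equiv captopril.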

[3] = molecular target: T2, Angiotensin-converting enzyme (Mus musculus); test: as §3; type: organism-based; outline: as §4
[4] = molecular target: T1, Neprilysin (Mus musculus); test: as §1; type: organism-based; outline: as §2

Structure (SMILES)	inhibition [1] [%]	inhibition [2] [%]	inhibition [3] [%]	inhibition [4] [%]
Cc1ccc([C@H]2CC[C@@H](C(=O)O)N2C(=O)CNC(=O)[C@@H](S)Cc2ccc(O)cc2)cc1	3	33	–	–
O=C(NCC(=O)N1[C@@H](c2ccccc2O)CC[C@H]1C(=O)O)[C@@H](S)Cc1ccc(O)cc1	69	82	–	–
Cc1ccc([C@H]2CC[C@@H](C(=O)O)N2C(=O)CNC(=O)[C@@H](S)Cc2ccccc2)cc1	34	42	–	–
Cc1ccccc1[C@H]1CC[C@@H](C(=O)O)N1C(=O)CNC(=O)[C@@H](S)Cc1ccccc1	37	57	–	–
O=C(NCC(=O)N1[C@@H](c2ccccc2)CC[C@H]1C(=O)O)[C@@H](S)Cc1ccccc1	75	63	–	–
Cc1ccccc1C1CC[C@@H](C(=O)O)N1C(=O)CNC(=O)[C@@H](S)Cc1ccc(O)cc1 (single isomer, unassigned)	–	–	60	44
O=C(NCC(=O)N1[C@@H](c2cccc(O)c2)CC[C@H]1C(=O)O)[C@@H](S)Cc1ccc(O)cc1	72	–	89	–
